Cytotoxicity data for 40 molecules are collected here from ChEMBL document CHEMBL4513216, “Probing the Open Global Health Chemical Diversity Library for Multistage-Active Starting Points for Next-Generation Antimalarials” (ACS Infect Dis, 2020).

Each structure is given as a SMILES string.

This data set can be described thus: Toxicity liver stage against HepG2, at 10uM. In kind it is cell-based. Also on record: test concentration 10 uM, cell line HepG2-A16-CD81EGFP. Conditions: human, HepG2-A16-CD81EGFP cells; read-out: INHIBITION
The gist of the method: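 Uninfected HepG2-A16-CD81EGFP cells, 3 × 10^3 per well, 1536-well, plated on prespotted compound at 10 μM final, parasite-free screening media added to match infected plates; puromycin 10 μM positive, DMSO 0.5% negative; run in parallel with 48 h PbLuc assay at 37 °C, 5% CO2; viability by CellTiter-Glo luminescence, normalized to controls.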
Take `CO[C@H]1CN(C(=O)c2ccc3c(c2)OCO3)[C@@H]2COC[C@H]12`: the cytotoxicity at 10 µM is -142%.
To `Cc1nn(C)c(Cl)c1C1CCCN1CC(=O)NCc1ccccn1` (stereo not given) belongs -2.07%; to `CC(C)c1nc(CN2CCc3onc(-c4cccc(F)c4)c3C2)no1`, 5.56%; to `CC(CCc1ccccc1)CC(=O)NC1CCN(CC(N)=O)CC1` (stereo not given), 9.04%.
On to `O=C1O[C@@H]2CN(CCc3ccccc3)C[C@@H]2N1CCCN1CCOCC1`, for which the cytotoxicity at 10 µM was -3.2%.
As for `Cc1cnn(CC2CCCCN2C(=O)Cc2cccc(F)c2)c1` (stereo not given), the cytotoxicity at 10 µM was -10.7%.
For `Cc1ccc(N2CCCC3(COCCN(c4nccs4)C3)C2)nn1` (stereo not given) the value was -1.05%.
To `Cc1ccc(NC2CCN(C(=O)COc3ccccc3)CC2)nn1` belongs -3.25%; to `CC(C)CN(CC(O)c1ccc(F)cc1)C(=O)c1cnsn1` (stereo not given), -6.87%.
To `CCc1ncc(C(=O)N2CCCOC(Cn3cccn3)C2)cn1` (stereo not given) belongs -0.95%; to `N#Cc1cccnc1NCCc1cc(F)cc2c1OCOC2`, 19.5%.
Take `CC(C)(C)OC(=O)N1CCCN(c2nnc(C3CC3)s2)CC1`: the cytotoxicity at 10 µM was 8.05%.
Regarding `O=S(=O)(Nc1ccccn1)c1cc(Cl)cc2c1OCC2`, the cytotoxicity at 10 µM amounted to 0.38%.
For `CNCC[C@H]1CC(C)(C)Oc2ccc(OCC3CC3)cc21` the value was -9.44%.
For the molecule `CC(C)CCN1CCN(C(=O)c2cccnc2-n2cncn2)CC1`, the cytotoxicity at 10 µM amounted to 6.37%.
For `CCNc1ncc(C(=O)N(C)Cc2nc3cc(Cl)ccc3[nH]2)cn1`, the cytotoxicity at 10 µM is -44.3%.
Regarding `CC(C)c1nnc(CN2CCCC(Cn3cncn3)C2)o1` (stereo not given), the cytotoxicity at 10 µM is -3.39%.
To `Fc1ccc(CN2CCCN(Cc3cscn3)CC2)cc1` belongs 2.62%.
As for `CCOc1cccc(COC(=O)c2cscn2)n1`, the cytotoxicity at 10 µM was -0.262%.
To `COc1ccc(C(=O)NCc2ccon2)cc1F` belongs 0.824%; to `COCCn1cc(C(=O)N2CCCC2c2ccc(F)cc2)ccc1=O` (stereo not given), -0.12%.
For the molecule `O=C(NCc1ccc2c(c1)CCCO2)c1cn2c(n1)CNCC2`, the cytotoxicity at 10 µM is -15.7%.
To `COc1ccccc1-c1nccnc1C1CCN(C(C)=O)CC1` belongs -1.69%; to `O=C1C[C@@H]2CC[C@H](CN1)N2C(=O)CCc1ccccc1`, -0.0739%.
Take `Cc1cccc(CN2Cc3[nH]nc(COc4cccnc4)c3C2)n1`: the cytotoxicity at 10 µM was 0.288%.
`Cc1cccc(NC(=O)c2cccc(OCc3nnnn3C)c2)n1`: the cytotoxicity at 10 µM is 3%.
To `COCCN(Cc1ccc(F)cc1Cl)C(=O)c1cc(C)n[nH]1` belongs 0.886%; to `Cc1cnc2n(c1=O)C(CC(=O)NCc1ccc(F)cc1)CS2` (stereo not given), 6.47%; to `Cc1ccc(NC(=O)Cn2ncc(SCC(N)=O)c(Cl)c2=O)c(F)c1`, -7.21%.
Consider `Cc1cc(N2CCC(Cc3cccnc3)C2)ncn1` (stereo not given), for which the cytotoxicity at 10 µM was -2.15%.
For `O=C(NCC(c1ccc(F)cc1)N1CCOCC1)Nc1cn[nH]c1` (stereo not given), the cytotoxicity at 10 µM is -15%.
For the molecule `NC(=O)c1cccc(CCNCc2cccs2)c1`, the cytotoxicity at 10 µM came to 1.68%.
For `CN(C)CC(=O)N1C[C@H]2CCC[C@@]2(COc2ccccn2)C1` the value was 3.88%.
To `O=C(NCCC1CN(Cc2c[nH]cn2)CCO1)c1ccccc1O` (stereo not given) belongs 0.423%.
For `Cc1noc(C)c1CSC1CCCN(c2cnn(C)c2)C1=O` (stereo not given) the value was 16.8%; for `COCCn1cc2c(n1)C(CNCc1nccs1)OCC2` (stereo not given), -0.726%.
With `O=C(Cn1cc(-c2ccccc2)cn1)N1CCNC1=O`, the cytotoxicity at 10 µM is 6.74%.
Take `Cc1nccn1-c1cc(CNC(=O)N2CCSCC2)ccn1`: the cytotoxicity at 10 µM was -0.613%.
For `CC(C)c1noc([C@@H]2Cc3[nH]cnc3CN2C(=O)Nc2ccccc2)n1`, the cytotoxicity at 10 µM is 0.0515%.
Take `CC(C)(C)CC(=O)N1C[C@@H]2C[C@@H]1CN2`: the cytotoxicity at 10 µM amounted to 6.59%.
